TRPC4 block – TRPC4 (mouse) channel inhibition. hit rate 0.39% among 300,000. Q9QUQ5. HEK293 TRPC4beta/mu-opioid, DAMGO-evoked Fluo4 calcium flux; stronger effect = lower value. AID 2247. B-score at 10 µM;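 active = B-score over 3 SD under the library average, no early fluorescence shift, positive overall ratio signal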
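Assay system: HEK293 cells with stable TRPC4beta plus mu-opioid receptor expression. Dosing: single dose. Measured by: Fluo4 Ca2+ flux fluorescence. Also added: DAMGO in two steps, submaximal then maximal. Read-out: B score from integrated Fluo4 fluorescence ratio.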
TRPC4 act – activators of mouse TRPC4 channel; B-score at 10 µM; hit rate 0.49% among 310,000; HEK293 TRPC4beta/mu-opioid, Fluo4 calcium fluorescence; stronger effect = higher value; Q9QUQ5;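 active = B-score above 5 SD of library B-scores, and initial fluorescence ratio not above library mean plus 5 SD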;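 also: positive B-score marks a calcium rise read as TRPC4 activation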
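system = HEK293 cells stably co-expressing mouse TRPC4beta and mu-opioid receptor | schedule = Fluo4 dye loading 45 min at room temperature, 110 s recording | measure = B-scored integrated calcium fluorescence ratio | signal = Fluo4 calcium-sensitive dye fluorescence, kinetic, 1 Hz baseline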
TRPC4 potent – allosteric potentiators of mouse TRPC4 channel; Q9QUQ5; HEK293 TRPC4beta/mu-opioid, DAMGO EC20, Fluo-4 Ca2+ flux; stronger effect = higher value; B-score at 10 µM; hit rate 0.42% among 310,000; AID 2227;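 active = B-score of calcium response area above 5 SD of library B-scores, with initial fluorescence ratio within 5 SD of library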
TRPC6 activator – mouse TRPC6 channel activation. HEK293-TRPC6 membrane potential dye fluorescence; stronger effect = higher value. hit rate 0.13% among 310,000. B-score at 10 µM;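 active = B-score of the integrated fluorescence ratio above library mean plus 3 SD, and starting fluorescence ratio within library mean plus 5 SD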;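 also: higher score means more depolarization so channel activation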
TRPC6 inh – blocks the mouse TRPC6 cation channel | B-score at 10 µM | Q61143 | hit rate 1.1% among 310,000 | HEK293-TRPC6, membrane potential dye, ACh-evoked depolarization; stronger effect = lower value;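 active = B-score under library mean minus 3 SD, initial fluorescence not abnormally high, positive integrated signal ratio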;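 also: B-score derived from integrated fluorescence ratio over the kinetic read; more negative B-score means stronger inhibition of depolarization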
Hits are given with their value. An excerpt weighted towards active compounds, which were near 2.3% of everything screened.

Results for CCN(CC)C(=O)CSc1nnc(COc2ccccc2)n1N ?
TRPC4 block: inactive; TRPC4 act: inactive; TRPC4 potent: inactive; TRPC6 activator: inactive; TRPC6 inh: inactive

Results for Cc1cccc(NC(=O)CCN2CCC(C)CC2)c1 ?
TRPC4 block: inactive; TRPC4 act: inactive; TRPC4 potent: inactive; TRPC6 activator: inactive; TRPC6 inh: inactive

Results for COc1cccc(CNC(=O)CCC2CCCN(C/C=C/c3ccccc3OC)C2)c1 (stereo unspecified) ?
TRPC4 block: inactive; TRPC4 act: 73; TRPC4 potent: inactive; TRPC6 activator: inactive; TRPC6 inh: inactive

What do the screens show for `CN1C(C(=O)NCc2cccc(Br)c2)CC2Cn3c(nc4cc5ccccc5cc43)C21` (stereo unspecified)?
TRPC4 block: inactive; TRPC4 act: inactive; TRPC4 potent: inactive; TRPC6 activator: inactive; TRPC6 inh: inactive

How did COc1ccc(Br)cc1CN1CCCC(C(=O)N2CCCCCC2)C1 (stereo unspecified) do in these assays?
TRPC4 block: -6; TRPC4 act: inactive; TRPC4 potent: inactive; TRPC6 activator: inactive; TRPC6 inh: inactive

How did Cc1ccc(-c2csc(N(CCCN(C)C)C(=O)c3ccco3)n2)cc1 do in these assays?
TRPC4 block: -6; TRPC4 act: inactive; TRPC4 potent: inactive; TRPC6 activator: inactive; TRPC6 inh: inactive

How did O=C(CSc1nnc(-c2ccc(Cl)cc2Cl)n1C1CCCCC1)N1CCCC1 do in these assays?
TRPC4 block: -6; TRPC4 act: inactive; TRPC4 potent: inactive; TRPC6 activator: inactive; TRPC6 inh: inactive

What do the screens show for `Cc1ccc(N=Nc2c(N)n[nH]c2N)cc1`?
TRPC4 block: inactive; TRPC4 act: inactive; TRPC4 potent: inactive; TRPC6 activator: inactive; TRPC6 inh: inactive

Results for O=C(CCCc1ccccc1)N=C1SC2CS(=O)(=O)CC2N1c1ccccc1F (stereo unspecified) ?
TRPC4 block: inactive; TRPC4 act: inactive; TRPC4 potent: inactive; TRPC6 activator: inactive; TRPC6 inh: inactive

Results for COc1ccccc1CCNC(=O)c1cccc(S(=O)(=O)NCc2ccccc2)c1 ?
TRPC4 block: inactive; TRPC4 act: inactive; TRPC4 potent: inactive; TRPC6 activator: inactive; TRPC6 inh: inactive

How did CCn1cc(CN2CCN(Cc3ccccc3)C(CCO)C2)c2ccccc21 (stereo unspecified) do in these assays?
TRPC4 block: inactive; TRPC4 act: 58; TRPC4 potent: inactive; TRPC6 activator: inactive; TRPC6 inh: inactive

Results for COc1ccccc1C(C)NC(=O)Cc1ccc(S(=O)(=O)N2CCOCC2)s1 (stereo unspecified) ?
TRPC4 block: inactive; TRPC4 act: inactive; TRPC4 potent: inactive; TRPC6 activator: inactive; TRPC6 inh: inactive

What do the screens show for `COc1cc(CN2CCc3ccccc3C2)ccc1O`?
TRPC4 block: inactive; TRPC4 act: inactive; TRPC4 potent: inactive; TRPC6 activator: inactive; TRPC6 inh: inactive

Results for Nc1[nH]n2c(=O)cc(-c3ccccc3)nc2c1N=Nc1ccc2c(c1)OCO2 ?
TRPC4 block: inactive; TRPC4 act: inactive; TRPC4 potent: inactive; TRPC6 activator: inactive; TRPC6 inh: inactive

What do the screens show for `O=C(O)/C=C/c1cnn(-c2ccccc2)c1`?
TRPC4 block: inactive; TRPC4 act: inactive; TRPC4 potent: inactive; TRPC6 activator: inactive; TRPC6 inh: inactive

How did COC(=O)C1CCN(Cc2cn(-c3ccccc3)nc2-c2ccc3c(c2)OCO3)CC1 do in these assays?
TRPC4 block: inactive; TRPC4 act: 83; TRPC4 potent: inactive; TRPC6 activator: inactive; TRPC6 inh: inactive

What do the screens show for `CCCOc1ccc(C2=CSC3=NCCN23)cc1[N+](=O)[O-]`?
TRPC4 block: inactive; TRPC4 act: inactive; TRPC4 potent: inactive; TRPC6 activator: inactive; TRPC6 inh: -6.2

Results for CCn1c(SCC(=O)Nc2ccccc2)nc2ccccc2c1=O ?
TRPC4 block: -5; TRPC4 act: inactive; TRPC4 potent: inactive; TRPC6 activator: inactive; TRPC6 inh: inactive

Results for Cc1[nH]c2ccccc2c1C(c1ccncc1)N1CCN(c2ccccn2)CC1 (stereo unspecified) ?
TRPC4 block: inactive; TRPC4 act: 49; TRPC4 potent: inactive; TRPC6 activator: inactive; TRPC6 inh: inactive

Results for Brc1ccccc1CN1CCN(Cc2c[nH]c3ccccc23)CC1 ?
TRPC4 block: -6; TRPC4 act: inactive; TRPC4 potent: inactive; TRPC6 activator: inactive; TRPC6 inh: inactive

What do the screens show for `CCN(CC)CCN(C(=O)c1ccc(Br)s1)c1nc2cc3c(cc2s1)OCCO3`?
TRPC4 block: inactive; TRPC4 act: inactive; TRPC4 potent: inactive; TRPC6 activator: inactive; TRPC6 inh: inactive

What do the screens show for `CCOC(=O)C1=C(C)N(c2ccccc2)C(=O)NC1c1cccc([N+](=O)[O-])c1` (stereo unspecified)?
TRPC4 block: inactive; TRPC4 act: inactive; TRPC4 potent: 15; TRPC6 activator: inactive; TRPC6 inh: inactive

What do the screens show for `CC(C)(C)NC(=O)CN(C(=O)c1snc(C(=O)NC2CCCCC2)c1N)c1ccccc1F`?
TRPC4 block: inactive; TRPC4 act: inactive; TRPC4 potent: inactive; TRPC6 activator: inactive; TRPC6 inh: inactive

What do the screens show for `CCOc1ccc(/C=C2\SC(=S)N(CCC(=O)N(CCO)c3ccccc3)C2=O)cc1`?
TRPC4 block: inactive; TRPC4 act: inactive; TRPC4 potent: 12; TRPC6 activator: inactive; TRPC6 inh: inactive

What do the screens show for `CN(C)CCCNc1oc(-c2ccccc2)nc1C#N`?
TRPC4 block: inactive; TRPC4 act: inactive; TRPC4 potent: inactive; TRPC6 activator: inactive; TRPC6 inh: inactive

How did CCCOc1ccc(N2C(=O)CC(N3CCN(c4nc5ccccc5s4)CC3)C2=O)cc1 (stereo unspecified) do in these assays?
TRPC4 block: inactive; TRPC4 act: inactive; TRPC4 potent: inactive; TRPC6 activator: inactive; TRPC6 inh: inactive

How did CCOc1ccc(NC(=O)Nc2c(C)n(C)n(-c3ccccc3)c2=O)cc1 do in these assays?
TRPC4 block: inactive; TRPC4 act: inactive; TRPC4 potent: inactive; TRPC6 activator: inactive; TRPC6 inh: inactive

Results for CNCCCOc1cc(C)cc(C)c1C ?
TRPC4 block: inactive; TRPC4 act: 153; TRPC4 potent: inactive; TRPC6 activator: inactive; TRPC6 inh: inactive

What do the screens show for `N#C/C(=C/c1cccn1-c1cccc(C(=O)O)c1)c1ccc(Cl)cc1`?
TRPC4 block: -6; TRPC4 act: inactive; TRPC4 potent: inactive; TRPC6 activator: inactive; TRPC6 inh: inactive

How did CCn1c(N2CCN(C(=S)NCC(C)C)CC2)nc2ccccc21 do in these assays?
TRPC4 block: inactive; TRPC4 act: 105; TRPC4 potent: inactive; TRPC6 activator: inactive; TRPC6 inh: inactive

How did COC(=O)Cc1cc(=O)oc2cc(OC)ccc12 do in these assays?
TRPC4 block: inactive; TRPC4 act: inactive; TRPC4 potent: inactive; TRPC6 activator: inactive; TRPC6 inh: inactive

What do the screens show for `COC(=O)CSc1cc([N+](=O)[O-])cc2c1c(C1OCCO1)nn2-c1ccccc1`?
TRPC4 block: inactive; TRPC4 act: inactive; TRPC4 potent: inactive; TRPC6 activator: inactive; TRPC6 inh: inactive

What do the screens show for `COC(=O)[C@@]1(Cc2ccc(F)cc2)[C@H]2c3cc(C(=O)N(C)C)n(CCc4ccccn4)c3C[C@H]2CN1C(=O)c1ccccc1`?
TRPC4 block: inactive; TRPC4 act: 143; TRPC4 potent: inactive; TRPC6 activator: inactive; TRPC6 inh: inactive
